Where a name gives a salt, the structure may show the parent alone.
Key:
Format in all cases: functional, organism-based
[1] = species on record: Rattus norvegicus; experiment: Concentration necessary to cause 50% increase in cAMP formation(by adenylate cyclase) relative to the maximum increase caused by the compound
Outline: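 Rat caudate homogenate (male Charles River rats, 225-300 g), made at 0 °C in 50 mM Tris-maleate pH 7.4 with 2 mM EGTA; incubated with test compound at increasing concentrations, 2 mM MgSO4, 5 mM aminophylline, and [14C]ATP (final 0.65 mM) for 3 min at 30 °C. [14C]cAMP isolated on alumina/Dowex columns and counted; quadruplicates; least-squares dose-response curves.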

[2] = species on record: Oryctolagus cuniculus; experiment: Inhibition of the constrictor response to electrical stimulation in rabbit ear artery.
Outline: (§1)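 Isolated perfused rabbit ear artery in Krebs-Henseleit (95% O2/5% CO2, 35 °C, pH 7.4), stabilized ≥1 h. Sympathetic nerves field-stimulated every 4 min (0.7-ms pulses, 75 V, 10-15 Hz trains of 300-500 ms). Compound superfused at increasing concentrations, 4 min each. Read-out is the rise in perfusion pressure; IC50 from least-squares curves.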

[3] = species on record: Oryctolagus cuniculus; experiment: Concentration necessary to inhibit 50% of the constrictor response to electrical stimulation in rabbit ear artery; I=Inactive; outline: as §1

## C=CCN1CCc2c(cc(O)c(O)c2Cl)C(c2ccc(O)cc2)C1 (stereo not given)
[1]
  EC50: 15 nM
[2]
  EC50: 122 nM

## CCCN(CCC)CCc1ccc(O)c(O)c1
[2]
  EC50: 60 nM

## C/C=C/CN1CCc2c(cc(O)c(O)c2Cl)C(c2ccc(O)cc2)C1 (stereo not given)
[2]
  EC50: 10000 nM

## C=CCN1CCc2c(cc(O)c(O)c2Cl)C(c2cccc(O)c2)C1 (stereo not given)
[1]
  EC50: 125 nM
[2]
  EC50: 760 nM

## CCCN1CCc2c(cc(O)c(O)c2Cl)C(c2ccc(O)cc2)C1 (stereo not given)
[1]
  EC50: 550 nM
[2]
  EC50: 1000 nM

## C#CCN1CCc2c(cc(O)c(O)c2Cl)C(c2ccc(O)cc2)C1 (stereo not given)
[1]
  EC50: 640 nM
[2]
  EC50: 2700 nM

## C=CCN1CCc2c(cc(O)c(O)c2Cl)[C@@H](c2ccc(O)cc2)C1
[1]
  EC50: 9 nM
[2]
  EC50: 84 nM

## C=CCN1CCc2c(cc(O)c(O)c2Cl)[C@H](c2ccc(O)cc2)C1
[1]
  EC50: > 10000 nM
[2]
  EC50: 3000 nM

## NC1CCc2cc(O)c(O)cc2C1 (stereo not given)
[2]
  EC50: 17 nM

## OCC(O)CN1CCc2c(cc(O)c(O)c2Cl)C(c2ccc(O)cc2)C1 (stereo not given)
[2]
  EC50: > 10000 nM

## Oc1ccc(C2CN(C/C=C/c3ccccc3)CCc3c2cc(O)c(O)c3Cl)cc1 (stereo not given)
[3]
  EC50: Not Active

## CCCCN(CCC)CCc1ccc(O)c(O)c1
[2]
  EC50: 48 nM

## Oc1ccc(C2CN(CC3CC3)CCc3c2cc(O)c(O)c3Cl)cc1 (stereo not given)
[1]
  EC50: 1100 nM
[2]
  EC50: 1700 nM

## OCCN1CCc2c(cc(O)c(O)c2Cl)C(c2ccc(O)cc2)C1 (stereo not given)
[1]
  EC50: 1000 nM
[2]
  EC50: 500 nM

## CN1CCc2c(cc(O)c(O)c2Cl)C(c2ccc(O)cc2)C1 (stereo not given)
[1]
  EC50: ~10000 nM
[2]
  EC50: 90 nM

## Oc1cc2c(cc1O)CCNCC2
[2]
  EC50: 12 nM

## CN1CCc2cccc3c2[C@H]1Cc1ccc(O)c(O)c1-3 [APOMORPHINE]
[2]
  EC50: 44 nM

## NCCc1ccc(O)c(O)c1 [DOPAMINE]
[2]
  EC50: 38 nM

## Oc1ccc(C2CNCCc3c2cc(O)c(O)c3Cl)cc1 (stereo not given) [FENOLDOPAM MESYLATE]
[1]
  EC50: 57 nM
[2]
  EC50: 1000 nM

## CCCN(CCC)CCc1ccc(O)c2c1CC(=O)N2 [SKF-89124A]
[2]
  EC50: 2 nM

From ChEMBL document CHEMBL1123471, “Dopamine receptor agonists: 3-allyl-6-chloro-2,3,4,5-tetrahydro- 1-(4-hydroxyphenyl)-1H-3-benzazepine-7,8-diol and a series of related 3-benzazepines” (J Med Chem, 1986)
